Assay [1] is filed under the species Rattus norvegicus. As to the kind of experiment: Neuroprotective effect evaluated for excitatory amino acid receptor antagonism with the concentration at 1 uL in the corpus striatum of 3 rats with choline acetyltransferase as the marker enzyme. It counts as functional. In short, it runs like this:
(§1)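 Rat corpus striatum, stereotaxic infusion under […] anaesthesia (4 mL/kg ip). 1 μL solution held KAIN 10 nmol, quinolinic acid 300 nmol or AMPA 100 nmol, with or without antagonist 150 nmol. After 3 days recovery, striatum was homogenized in Tris-HCl/Triton X-100 and spun at 10000g. Choline acetyltransferase and glutamic acid decarboxylase activities were read as percent of non-lesioned tissue.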

Assay [2] is filed under the species Rattus norvegicus. As to the kind of experiment: Neuroprotective effect evaluated for excitatory amino acid receptor antagonism with the concentration at 1 uL in the corpus striatum of 3 rats with glutamic acid decarboxylase as the marker enzyme. The assay is classed as functional. In short, it runs like this:
as §1

Assay [3] is filed under the species Rattus norvegicus. As to the kind of experiment: Neuroprotective effect evaluated for excitatory amino acid receptor antagonism with the concentration at 1 uL in the corpus striatum of 14 rats with choline acetyltransferase as the marker enzyme. The assay is classed as functional. Details: concentration or dose not given beside the values. A digest of the protocol: (§2)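 […]-anaesthetised rats (4 mL/kg ip), stereotaxic cannula into corpus striatum; 1 µL infused containing kainate (10 nmol), quinolinic acid (300 nmol) or AMPA (100 nmol), with or without co-infused antagonist. After 3-day recovery, striata were homogenised in 50 mM Tris-HCl pH 7.4 with 0.2% Triton X-100 and spun 10000g for 10 min. Choline acetyltransferase or glutamic acid decarboxylase activity was reported as % remaining versus non-lesioned striatum.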

Assay [4] addresses Glutamate receptor ionotropic AMPA (Homo sapiens, UniProt P42261+P42262+P42263+P48058). Description: Inhibition of the binding of radioligand [3H]AMPA in the presence at low-affinity AMPA receptor sites. The assay is classed as protein-complex assay.
Assay [5] is described as follows: Inhibition of the binding of radioligand [3H]AMPA in the presence at Non N-methyl-D-aspartate glutamate receptor. A digest of the protocol:
(§3)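 Rat brain membrane [3H]AMPA binding run with 100 mM isothiocyanate present, so both high- and low-affinity AMPA sites are detected. Competitors were tested over concentration ranges of 1–1000 μM, and the IC50 was calculated from displacement data.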

Assay [6] is filed under the species Rattus norvegicus. As to the kind of experiment: Neuroprotective effect evaluated for excitatory amino acid receptor antagonism with the concentration at 1 uL in the corpus striatum of 9 rats with choline acetyltransferase as the marker enzyme. It counts as functional. In short, it runs like this: as §2
For assay [7], the species on record is Rattus norvegicus. As to the kind of experiment: Neuroprotective effect evaluated for excitatory amino acid receptor antagonism with the concentration at 1 uL in the corpus striatum of 9 rats with glutamic acid decarboxylase as the marker enzyme. It counts as functional. In short, it runs like this:
as §2

The species entered for assay [8] is Rattus norvegicus. Description: Neuroprotective effect evaluated for excitatory amino acid receptor antagonism with the concentration at 1 uL in the corpus striatum of 5 rats with choline acetyltransferase as the marker enzyme. The assay is classed as functional. A digest of the protocol: as §2
The species entered for assay [9] is Rattus norvegicus. Description: Neuroprotective effect evaluated for excitatory amino acid receptor antagonism with the concentration at 1 uL in the corpus striatum of 5 rats with glutamic acid decarboxylase as the marker enzyme. The assay is classed as functional. A digest of the protocol:
as §2

The species named for assay [10] is Rattus norvegicus. As to the kind of experiment: Neuroprotective effect evaluated for excitatory amino acid receptor antagonism with the concentration at 1 uL in the corpus striatum of 7 rats with choline acetyltransferase as the marker enzyme. The assay is classed as functional. In short, it runs like this:
as §2

Assay [11] is filed under the species Rattus norvegicus. As to the kind of experiment: Neuroprotective effect evaluated for excitatory amino acid receptor antagonism with the concentration at 1 uL in the corpus striatum of 7 rats with glutamic acid decarboxylase as the marker enzyme. It counts as functional. A digest of the protocol:
as §2

The species named for assay [12] is Rattus norvegicus. Description: Neuroprotective effect evaluated for excitatory amino acid receptor antagonism with the concentration at 1 uL in the corpus striatum of 14 rats with glutamic acid decarboxylase as the marker enzyme. The assay is classed as functional. In short, it runs like this: as §2
Assay [13] in a line: Inhibition of the binding of radioligand [3H]AMPA in the presence of the compound. at Non N-methyl-D-aspartate glutamate receptor. A digest of the protocol:
as §3

pIC50: −log10 of the molar value. Where “and” joins values, the source holds several entries; their conditions need not be identical. Equal values may be shown once.

The pIC50 is −log10 of the IC50, conventionally taken in molar units.

With `Cc1onc(OCC(=O)O)c1CC(N)C(=O)O.O=C(O)c1cccnc1C(=O)O` (stereo unspecified), the Enzyme activity in the assay listed under Rattus norvegicus [1] came out at 52%; in the assay listed under Rattus norvegicus [2], 64%. On to `Cc1onc(O)c1CC(N)C(=O)O` [(R,S)-AMPA], for which the Enzyme activity in the assay filed under Rattus norvegicus [3] is 53% and 40%. Consider `Cc1onc(OCC(=O)O)c1CC(N)C(=O)O` (stereo unspecified), for which the negative-log IC50 (pIC50) was 4.01 in [4] and 4.05 in assay [5]. For `Cc1onc(O)c1CC(N)C(=O)O.Cc1onc(O)c1Cn1oc(C)c(CC(N)C(=O)O)c1=O` (stereo unspecified), the Enzyme activity in the assay listed under Rattus norvegicus [6] is listed as 53%; in the assay filed under Rattus norvegicus [7], 39%. Take `Cc1onc(O)c1Cn1oc(C)c(CC(N)C(=O)O)c1=O.O=C(O)c1cccnc1C(=O)O` (stereo unspecified): the Enzyme activity was 50% in the assay filed under Rattus norvegicus [8] and 49% in the assay filed under Rattus norvegicus [9].

As to `Cc1onc(O)c1CC(N)C(=O)O.O=C(O)C1CN(CCCP(=O)(O)O)CCN1` (stereo unspecified), the Enzyme activity in the assay listed under Rattus norvegicus [10] was determined as 55%; in the assay filed under Rattus norvegicus [11], 50%. For `O=C(O)C1CN(CCCP(=O)(O)O)CCN1.O=C(O)c1cccnc1C(=O)O` (stereo unspecified), the Enzyme activity is given as 98% in the assay listed under Rattus norvegicus [8] and 99% in the assay filed under Rattus norvegicus [9]. For `O=C(O)c1cccnc1C(=O)O` [QUINOLINIC ACID], the Enzyme activity came to 61% in the assay filed under Rattus norvegicus [3] and 53% in the assay filed under Rattus norvegicus [12]. As for `Cc1onc(O)c1Cn1oc(C)c(CC(N)C(=O)O)c1=O` (stereo unspecified), the figures for the negative logarithm of the IC50 (pIC50) in [4] and in assay [13] were 3.47 and 4.54, respectively.

For the molecule `C=C(C)[C@H]1CN[C@H](C(=O)O)[C@H]1CC(=O)O` [KAINIC ACID], the Enzyme activity turned out to be 34% in the assay listed under Rattus norvegicus [10] and 44% in the assay listed under Rattus norvegicus [11].

As to `Cc1onc(O)c1CC(N)C(=O)O.Cc1onc(OCC(=O)O)c1CC(N)C(=O)O` (stereo unspecified), the results for the Enzyme activity in the assay filed under Rattus norvegicus [3] and in the assay listed under Rattus norvegicus [12] were 68% and 62%, respectively.

For the origin of these results see ChEMBL document CHEMBL1125714, “Novel class of amino acid antagonists at non-N-methyl-D-aspartic acid excitatory amino acid receptors. Synthesis, in vitro and in vivo pharmacology, and neuroprotection” (J Med Chem, 1991).
